This sample holds only a part of the variants without activity.
B1: tRNA (parent)
chain: GUUCCGUUGGCGUAAUGGUAACGCGUCUCCCUCCUAAGGAGAAGACUGCGGGUUCGAGUCCCGUACGGAACG

Variants of: B1
Experiment: yeast fitness relative to wild type (ratio to wild type); higher = fitter; tRNA-Arg(CCU), competitive growth, 37 C, YPD
Outline: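 Start and end populations of a pooled competition were compared by 100-nucleotide paired-end sequencing of gene amplicons. The Saccharomyces cerevisiae strains carried tRNA-Arg(CCU) gene variants at the native genomic locus, synthesised with a 3% per-site mutation rate at 69 sites, and competed in YPD at 37°C for 24 hours in six parallel replicates. Darwinian fitness relative to wild type was based on the change in genotype frequencies. Genotypes required ≥ 100 starting reads, and estimates < 0.5 were set to 0.5.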

Variant | yeast fitness
GUUCCGUUGGCGUAAUGGUAACGCGUCUCCGUCCUAAGGAGAAGACUGCGGGUUCGAGUCCCGUUCCGAACG | 0.567
GUUCCGUUGGCGUAAUGGUAACGAGUCUCCCUCCUAGGGAGAAGACUGCGGGUUCGCGUCCCGUACGGAACG | ≤ 0.5
GUUACGUUGGCGUAAUGGUAAGGCGUCUUCCUCCUAAGGAGAAGACUGCGGGUUCGAGUCCCGUACGCAACG | ≤ 0.5
GUUCCGUUGGCGUAAUGGUAACGCGUCUCCCUCCUAAGGCGAAGACUGCGGGUUCAACUCCCGUACGGAACG | 0.598
GUUCCGUUGGCGUAAUGGCAUCGCGUCUCCUUCCUAAGGAGGUGACUGCGGGUUCGAGUCCCGUACGGAACG | 0.929
GUUCCGUUGACGUAAUGGUAACGCGUCUGCCUCCUAAGGAGAUGACUGCGGGGUCGAGUCCCGUACGGAACG | ≤ 0.5
GUUACGUUGGCGUCAUGGUAACGCGUCUCCCUCCUAAGGAGAAGACUGCGGGUUCGAGUCCCGUACGGAACG | 0.591
GUUCCGUUGGCGUAAUGAUAACGCGUCUUCCUCCUAAGGAGAAGGCUGCGGGUUCGAGUCCCGUACGGAGCG | ≤ 0.5
GUUCCGUUGGCGUGAUGGUAACGGAUCUCCCUCCUAAGGAGAGGACUGAGGGUUCGAGUCCCGUACGGAACG | ≤ 0.5
GAUCCGUUGGCGUAAUGGUAACCCGUCUCCCUCCUAAGGAGAAGACUGCGGGUUCGAAUCCCGUACGGAACG | ≤ 0.5
GUUCCGUUGGCGUACUGGUAACGCGUCUCGCUCCUAAGGAGAAGACUGCGGGUUCGAGUCCCGUAGGGUACG | ≤ 0.5
GUUCCGUCGGCGUAAUGGUAACGCGUCUCCCUCCUCAGGAAAAGACUGCGGGUUCGAGUCCCGUACGACACG | ≤ 0.5
GUUCCGUUGGCGUAAUGGUAACGCGUGUCCCUCCUAAGAAGAAGAUUGCGGGUUCGAGUCCCGUACGGAGCG | ≤ 0.5
GUUCCGAUGGCGUAAUGGUAUCGCGUGUCCCUGCUAAGGAGAAGUCUGCGGGUUCGAGUCCCGUACGGAACG | 0.506
GUUCCGUUGGAGUAAUGGUAACGCGUCUCCCCCCUAAGGAGAAGACUGCGGGUUCGAGUCCCGUACGGAACG | 0.739
GUUCUGUUGGCGUAAUGGUGACGCGUCUCCCUCCUAAGGAGAAGACUGCGGGUUCGAGUCCCGUACGGAACG | 0.904
GUUCCGUUGGCGUAAUGGAAACGCGUCUCCCUCCUAAGGAGAAGACUGCGGGUUCGAGUCCCGUCCGGAACG | 1.01
GUUUCGUUGGUGUAAUGGUAACGCGUCUCCCUCCUAAGGAGAAGACUGCGGGUUCGAGUCCCGUUCGGAACG | 0.669
GUUCCGUUGGCGUAAUGGUAACACGUCUCCCUCCUAAGGAGAAGACUGCGGGUUCGAGUCCCGUACGCAACG | 0.746
GUUCCGUUGACGUAAUGGUAACGCGUCUCCCCCCUAAGGAGAAGACUGCGGGUUCGAGUCCCAUACGGAACG | ≤ 0.5
GUUCCGUUGGCGUAAUGGUUACGCGUCUCCCUCGUAAGGAGAAGACUCCGGGUUCGAGCCCCGUACGGAACG | 0.548
GUUCCGGUGGCGUAAUGGUAACGCGUCUCCCUCCUAAGGCGAAGACUGCGGGUUCGAGUCCCGUACGGAACG | 0.807
GUUCCGUUCGCGUAAUGGUAACGCGUCUCCCACCUAAGGAGAAGACUGCGGGUUCCAGUCCCGUACGGAACG | ≤ 0.5
GUUCCGUAGGCGUAAUGGUAACGCGGCUACCUCCUAAGGAGAAGAUUGCGGGUUCGAAUCCCAUACGGAACG | ≤ 0.5
GUUCCGUUGGCGUGAUGGUAGUGCGUCUCCCUCCUAAGGAGAAGACUGCGGGUUCGAGUCCCGUACGGAACG | 0.555

Variant | yeast fitness
GUUCCGUUGGCGUAAUGGUAACGCGUCUGCCUCCUAAGGAGUAGACUGCGGGUUCGAGUCCCGUACGGAACG | 0.712
GUUCCGUUGGCGUAAUGGUAACGCGUCUUCCUCCUAAGGAGAAGACUGCGGGUUGGAGUCCCGUACGGAACG | 0.614
GUUCCGUUGGCGUAAUGGUAACGUGUCUCCCUCCUAAGGAGAUGACUGCGGGUUGGAGUCCCGUACGGAACG | 0.588
GUUGCGUUGGCGUAAUGGUAACGCGUCUCCCUCCUAAGGAGAAGACAGCGGGUUCGAGUCCCGUACGGAACG | 0.854
GUUCCGUUGGCGUAAUGGUGACGCGUCUCCCUCCUAAGGAGAAGACUGCGGGUUCGAGUCCCGUAUGGAACG | 0.857
GUUCCGUUGGCGUAAAGGUAACGUGUCUCGCUCCAAAGGAGAAGACUGAGGGUUCGAGUCCCGUACCGAACG | 0.751
GUGCCGUUGGCGUAAUGGUAACGCGUCUCCCUCCUAAGGAGAAGACUGCAGGUUCGAGUCCCGUACGGAACG | 0.817
GUUCCGUUGGCGUAAUGGUAACGGGUCUCCCUCCUAAGGUGAAGACAGCGGGUUCGAGUCCCGUACGGAACG | ≤ 0.5
GUUCCGUUAGCGUAAUGGUAACGUCUCUCGCUCCUAAGGAGAAGACUGCCGGUUCAAGUCCCGUAUGGAACG | ≤ 0.5
GUUCGGUUGGCGUAAUGGUAACGCGUGUCCCUCCUAAGGAGAACACUGCGGGUUCGAGACCCGUACGGAACG | ≤ 0.5
GUUCCGUUGGCGUACUGGUAACGCGUCUCCCUCCUAAGGAGAAGGCUGCGGGCUCGAGUCCCGUACGGAACG | ≤ 0.5
GUUCCGUUGGUGUAAUGGUAACGCGUGUCCCUCCUAAGGAGAAGACUGCGGGUUUGAGUCCCGUAAGGAACG | ≤ 0.5
GUUCCGUUGCCGUAAUGGUCACGCGUCUCCCUCCUAAGGAGAAGACUGCGGGUUCGAGUCCCGUACGGAACG | 0.631
GCUACGUUGGCGUAAUGGUAACACGUCUCCCUCCUAAGGAGAAGACUGCGGGUUCGAGUCACGUACGGAACG | ≤ 0.5
GUUGCGUUGGCGUAAUGGUAACGCGUCUUCCUCCUAAGGAGAAGACUGCGGGUUCAAGUCCCGUCCGGACCG | 0.77
GUUCCGUUGGCGUCAUGGUAACGCGUCUCCCUGCUAAGGAGAAGACUGCGGGUUCGAGUCCCGUACGGAACG | 0.726
GUUACGUUGGCGUAAUGGUAACGCGUCUCCCUCCUAAGGAGAAGACUGCGGGUUCGAGUCCCGUACGGGACG | 0.904
GUACGGUUGGCGUAAUGGUAACGCGUCUCCCUCCUAAGGAGAAGACUGCGGGUUUGAGUCCCGUACCGAACG | 0.599
GUUCCGUUAGCGUAAUGGUAACGCGUCUCCUUCCUAAGGAGAUGACUGCGGGUUCGAGUCCCGUACGGAACG | 0.697
GUCCCGUUGGCGUAAUGGUAACGCAUCUCCCUCCUAAGGAGCAGACUGCGGGUUCGAGUCCCGUACGGAACG | ≤ 0.5
GUUCCGUUGGCGUAAUGGUAACGCGUCUACCUCCUAAGGAGAAGACUGCGGGUUCGAGUCUCGUACGGAACG | 0.647
GUUCCGUAGGCGUAAUGGUCACGCGUCUCCCUCCUAAGGAGUAGACUGCGGGUUCGAGUCCCGUACGGAACG | ≤ 0.5
GUUCCGUUCCCGUAAUGGUAACGCGUCUGCCUCCUAAGGAGAAGACUGCGGGUUCGAGUCCCGUAUGGAACG | ≤ 0.5
GUACCGUUGGCGUAAUGCUAACGCGUCUCCCUCCUAAGGAGACGACUGCGGGUUCGACUCCCGUACGGAACG | ≤ 0.5
GUUCCGUUGGCGUAAUGGUAACGCGUCUCCCUCCUAAGGUGAUGACUGCGGGUUCGAGUCCCGUACGGAACG | 1.11

Variant | yeast fitness
GUUCCGUUAGCGUAAUGGUAAUGCGUCCCCCUCCUAAGGAGAAAACUGCGCGUUCGACUCCCGUACGGAACG | ≤ 0.5
GCCCCGUUGGCGUAAUGGUAACGCGUCUCCCUCUUAAGGAGAAGACUGCGGGUUCGAGUCCGAUACGGAACG | ≤ 0.5
GUUCCGUUGGUGUAAUGGUAACGCGUCUCCUUCCUAAGGAGAAGACUGCGGGUUCGAGACCCGUACGGAACG | ≤ 0.5
GUUCCGUUGGCGUAAUGGUAACGCGUCUCCCACCUAAGGAGAAGACUGCGGGUUCGAGUCGCGUACGCAACG | 0.601
GCUCCGUUGGCGUAAUGGCAACGCGUCUCCCUCCUAAGGAGAAGACUGCAGGUUCGAGUCCCGUACGGAACG | 0.593
GAUCCGUUGGCGUAAUGGUAACACGUCUGCCUCCUAAGGAGAAGACUGCGGGUUCGAGUCCCGUACGGUACG | 0.643
GUUCCGUUGGCCUUAUGGUUACACGUCUCCCUCCUAAGGAGAAGACUGCGGGUUCGAGUCCCGUACGAAACG | ≤ 0.5
GUUCCAUUGGCGUAAUGGUAACGCGUCGCCCUCCUAAGGAGAAGACUGCGGGUUCGAGUCCCGUACGGAACG | 0.886
GUUCCGUUGGCGUAAUGGUAUUGCGUCUCCCUCCUAAGGAGACGACUGAGGGUUCGAGUCCCGUACGGAACG | 0.595
GUUCGGUUGGCGUAAUGCUAACGCGUCUCCAUCCUAAUGAGAAGACUGCGGGUUCGAGUCCCGUACGGAACG | ≤ 0.5
GUUCCCUUGGCGUACUGGUAACGCGUCUCCUUCCUAAGGAGAAGACUGCGGGUUCGAGUCCCGUACGGAACG | ≤ 0.5
GAUCCGUUGGCGUAAUGGUAACGCGUCUCCCUCCUAAGGAGAAGAGUGCGGGUUCGAGUCUCGUACGGAACG | 0.804
GUUCCGUUGGCGUAAUGGUACCGCGUCUCCCACUUAAGGAGAAGACUGCGGGUUCGAGUCCCGUACGGAACG | ≤ 0.5
GUUCCGUUUGCGUAAUGGUAACGCGUCUCCCUCCUAAGGAGAGGACUGCGGGUUCGAGUCCCGUACGGAACG | 0.817
GUUCCGUUGGCGUACUGGUAACGCGUCUCCCUCCUAAGGACAAGCCUGCGGGUUCGAGUCCUGUACGGAACG | ≤ 0.5
GUUCCGUUGGCGUAAUGGUAACGGGUGUCCCUCCUUACGAGAAGACUGCGGGUUCGAGUGCCGUAAGGAACG | ≤ 0.5
GUUCUGUUGGCGUAAUGGUAACGCGUCUCCCUCCUUAGGAGAAGACUGCGGGUUCGAGUCCCGUUCGGAACG | 0.712
GUACCGUUGGCGUAAUGGUAACGCGUCUCCCUCCUAAGGAGAAGACUGCGGGUGCGAGUCCCGUACGGAACG | 0.595
GGUCCGUUGGCGUAAUGGUAACGCGUCUCCCUUCUAAGGAGAAGACUGCGGGUUCGACUCCCGUACGGAACG | 0.566
GUUACGUUGGCGUUAUGGUCACGCGUCGCCCACCUAAGGAGAAGACUGCGGGUUCGAGUCCCGUACGGAACG | ≤ 0.5
GUUCAGUUGGCGUCAUGGUAACGCGUCUCCCUCCUAAGGAGAAGACUGCGGGUUCGAGUCCCGUACGAAACG | ≤ 0.5
GUUCCGUUGGCGUAAUGGUAACGCGUCUCCCACCUAAGGAGAUGACUGCGGGUUCGAGUCCCGUACGGAACG | 0.879
GUUCCGUUGGCGUAAUCGUAACGCGUCUCCCUCCUAAGGAGAAGAUUGCCGGUUAGAGUCCCAUAUGGAACG | ≤ 0.5
GUUCCGUUGGCGUAAUGGUAACGCGUGUCCCUCCUAAAGAGAAGACUGCGGGUUCGAGUCCCGUACGGAACG | 0.745
GUUCCGUAGGCGUAAUGGUAACGCGUCUCCCUCCUGACGAGAAGACUGCGGCUUCGUGUCCCGUACGGUGCG | ≤ 0.5

— the RNAGym collection of RNA variant scans (doi:10.1126/science.aae0568)
